Laboratory results published in ChEMBL document CHEMBL4118202, “Chiral analogues of (+)-cyclazosin as potent α1B-adrenoceptor selective antagonist” (Bioorg Med Chem, 2018).

Experiments:
[1] = target: T1, Alpha-1B adrenergic receptor (Rattus norvegicus) (UniProt P15823); experiment: Antagonist activity at alpha1B adrenergic receptor in Wistar rat spleen assessed as inhibition of phenylephrine-induced contraction incubated for 30 mins in presence of beta-adrenoceptor blocker propranolol hydrochloride; format: functional
T1 sequence (whole entry): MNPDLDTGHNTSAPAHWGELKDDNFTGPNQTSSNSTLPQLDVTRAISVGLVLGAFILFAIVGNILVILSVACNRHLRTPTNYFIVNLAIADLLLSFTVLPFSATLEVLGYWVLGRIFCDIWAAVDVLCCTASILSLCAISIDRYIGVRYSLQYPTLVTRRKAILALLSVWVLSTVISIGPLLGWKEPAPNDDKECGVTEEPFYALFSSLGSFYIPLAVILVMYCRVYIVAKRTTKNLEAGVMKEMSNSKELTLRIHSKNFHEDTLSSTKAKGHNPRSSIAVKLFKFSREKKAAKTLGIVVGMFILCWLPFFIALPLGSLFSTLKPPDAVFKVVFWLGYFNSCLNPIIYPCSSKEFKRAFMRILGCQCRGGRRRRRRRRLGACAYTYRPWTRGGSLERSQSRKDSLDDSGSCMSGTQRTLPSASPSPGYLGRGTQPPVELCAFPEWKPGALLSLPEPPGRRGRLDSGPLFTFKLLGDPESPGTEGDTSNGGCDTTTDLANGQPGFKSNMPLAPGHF
Procedure, shortened: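 Spleen bisected longitudinally into strips in Krebs with propranolol 4 μM, held at 1 g and equilibrated 2 h. Two isometric cumulative phenylephrine curves, each followed by 30 min washing. Third curve after 30 min vehicle or antagonist. Potency as pA2 (Schild) or pKB at one concentration (van Rossum). Responses as % of control maximum; n ≥ 4.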

[2] = species on record: Homo sapiens; experiment: Selectivity ratio of compound effect for displacement of [3H]prazosin from human alpha1D adrenergic receptor expressed in CHO cell membranes to compound effect for displacement of [3H]prazosin from human alpha1A adrenergic receptor expressed in CHO cell membranes
Procedure, shortened: (§1)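 Ratio taken as the antilog of the difference between pKi values from [3H]prazosin displacement at human α1 subtypes expressed in CHO membranes.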

[3] = species on record: Homo sapiens; experiment: Selectivity ratio of compound effect for displacement of [3H]prazosin from human alpha1B adrenergic receptor expressed in CHO cell membranes to compound effect for displacement of [3H]prazosin from human alpha1D adrenergic receptor expressed in CHO cell membranes; procedure, shortened: as §1
[4] = species on record: Homo sapiens; experiment: Selectivity ratio of compound effect for displacement of [3H]prazosin from human alpha1B adrenergic receptor expressed in CHO cell membranes to compound effect for displacement of [3H]prazosin from human alpha1A adrenergic receptor expressed in CHO cell membranes; procedure, shortened: as §1
[5] = target: T2, Alpha-1D adrenergic receptor (Rattus norvegicus, UniProt P23944); experiment: Antagonist activity at alpha1D adrenergic receptor in Wistar rat thoracic aorta assessed as inhibition of noradrenaline-induced contraction measured after 30 mins in presence of cocaine hydrochloride and beta-adrenoceptor blocker propranolol hydrochloride; format: functional; conditions: read-out: pA2 (converted)
T2 sequence (P23944 whole entry): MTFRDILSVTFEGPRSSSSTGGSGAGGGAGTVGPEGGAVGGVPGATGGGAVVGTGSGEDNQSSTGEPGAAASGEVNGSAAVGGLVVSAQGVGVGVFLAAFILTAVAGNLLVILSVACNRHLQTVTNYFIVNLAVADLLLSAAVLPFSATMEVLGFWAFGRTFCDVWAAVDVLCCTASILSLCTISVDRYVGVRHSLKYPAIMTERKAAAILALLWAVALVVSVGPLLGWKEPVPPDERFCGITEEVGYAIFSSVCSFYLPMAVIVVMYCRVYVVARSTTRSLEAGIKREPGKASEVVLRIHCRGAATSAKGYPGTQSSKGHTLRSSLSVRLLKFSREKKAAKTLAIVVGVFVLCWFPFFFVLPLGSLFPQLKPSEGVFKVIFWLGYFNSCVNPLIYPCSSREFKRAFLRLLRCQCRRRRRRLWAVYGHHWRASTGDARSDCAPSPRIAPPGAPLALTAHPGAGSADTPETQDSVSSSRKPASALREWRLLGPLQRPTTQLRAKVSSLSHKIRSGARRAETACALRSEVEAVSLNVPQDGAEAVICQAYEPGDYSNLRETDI
Procedure, shortened: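 Helical thoracic aorta strips, endothelium removed (checked by loss of acetylcholine relaxation), in Krebs at 1 g, equilibrated ≥2 h. Isometric cumulative noradrenaline curves at 1 h intervals; the second served as control, the third followed 30 min antagonist.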

[6] = target: T3, Alpha-1A adrenergic receptor (Rattus norvegicus, UniProt P43140); experiment: Antagonist activity at alpha1A adrenergic receptor in Wistar rat prostatic rat vas deferens assessed as inhibition of noradrenaline-induced contraction preincubated for 30 mins followed by noradrenaline addition measured after 45 mins in presence of cocaine hydrochloride; format: functional; conditions: read-out: pA2 (converted)
T3 sequence (P43140 whole entry): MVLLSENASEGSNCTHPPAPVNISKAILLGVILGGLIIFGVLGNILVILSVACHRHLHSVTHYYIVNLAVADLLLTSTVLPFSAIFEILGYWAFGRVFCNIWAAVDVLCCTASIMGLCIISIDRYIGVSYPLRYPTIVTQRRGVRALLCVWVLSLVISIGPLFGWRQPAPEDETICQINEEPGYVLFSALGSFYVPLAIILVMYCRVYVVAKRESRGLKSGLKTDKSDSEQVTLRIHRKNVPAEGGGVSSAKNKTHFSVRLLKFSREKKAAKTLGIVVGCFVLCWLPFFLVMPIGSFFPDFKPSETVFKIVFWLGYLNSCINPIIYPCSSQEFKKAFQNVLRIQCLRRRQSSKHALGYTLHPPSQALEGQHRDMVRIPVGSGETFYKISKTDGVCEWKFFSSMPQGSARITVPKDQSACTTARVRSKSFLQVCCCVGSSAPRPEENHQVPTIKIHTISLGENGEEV
Procedure, shortened: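 Prostatic rat vas deferens, 2 cm portions, held at 0.35 g in Tyrode (pH 7.4, 37 °C, 95% O2/5% CO2). Cocaine 10 μM added 20 min before the agonist. Tissue equilibrated 45 min and primed twice with 10 μM noradrenaline. Isotonic cumulative noradrenaline curves were run before and after 30 min antagonist. pA2 came from Schild plots (≥3 concentrations); otherwise pKB (van Rossum). n ≥ 4.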

| Structure (SMILES) | pKb [1] | Kb [5] [nM] | Kb [6] [nM] | Selectivity ratio [2] | Selectivity ratio [3] | Selectivity ratio [4] |
| --- | --- | --- | --- | --- | --- | --- |
| CCCN(CCC)c1nc(N2CCN(C(=O)c3ccco3)[C@@H]3CCCC[C@@H]32)nc2cc(OC)c(OC)cc12 | 7.17 | 58.9 | – | 29 | 0.5 | 15 |
| COc1cc2nc(N3CCN(C(=O)COc4c(OC)cccc4C(C)C)[C@H]4CCCC[C@H]43)nc(N)c2cc1OC | – | 58.9 | 151 | 2 | 3 | 6 |
| CCCN(CCC)c1nc(N2CCN(C(=O)c3ccco3)[C@H]3CCCC[C@H]32)nc2cc(OC)c(OC)cc12 | 7.86 | – | – | 4 | 17 | 74 |
| COc1cc2nc(N3CCN(C(=O)Cc4ccc5ccccc5c4)[C@H]4CCCC[C@H]43)nc(N)c2cc1OC | 8.05 | 135 | – | 8 | 2 | 14 |
| COc1cc2nc(N3CCN(C(=O)C4COc5ccccc5O4)[C@H]4CCCC[C@H]43)nc(N)c2cc1OC (single isomer, unassigned; (-)) [CYCLODOXAZOSIN] | 8.61 | – | 200 | – | – | – |

Continued, in another order:

| pKb [1] | Kb [5] [nM] | Kb [6] [nM] | Structure (SMILES) | Selectivity ratio [2] | Selectivity ratio [3] | Selectivity ratio [4] |
| --- | --- | --- | --- | --- | --- | --- |
| 8.77 | 240 | 776 | COc1cc2nc(N3CCN(C(=O)OCc4ccccc4)[C@H]4CCCC[C@H]43)nc(N)c2cc1OC | 1 | 11 | 14 |
| 8.26 | 141 | – | COc1cc2nc(N3CCN(C(=O)C(C)(C)C)[C@H]4CCCC[C@H]43)nc(N)c2cc1OC | 1 | 8 | 9 |
| 7.99 | 155 | – | CCCCCC(=O)N1CCN(c2nc(N)c3cc(OC)c(OC)cc3n2)[C@@H]2CCCC[C@@H]21 | 2 | 4 | 6 |
| – | 2.19 | 44.7 | COc1cc2nc(N3CCN(C(C)=O)[C@@H]4CCCC[C@@H]43)nc(N)c2cc1OC | 60 | 0.2 | 12 |
| – | 0.525 | 16.2 | COc1cc2nc(N3CCN(C(=O)OCc4ccccc4)[C@@H]4CCCC[C@@H]43)nc(N)c2cc1OC | 13 | 0.2 | 3 |
| – | 1700 | 3020 | COc1cc2nc(N3CCN(C(C)=O)[C@H]4CCCC[C@H]43)nc(N)c2cc1OC | 2 | 12 | 25 |
